From ChEMBL document CHEMBL1131232, “New azole antifungals. 3. Synthesis and antifungal activity of 3-substituted-4(3H)-quinazolinones” (J Med Chem, 1998)
≈ marks a conversion by molar mass, not a printed value.

How the values were obtained:
[1] = In vitro antifungal activity against 6 filamentous fungi; type: functional
Procedure, shortened: (§1)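 Agar dilution on Kimmig's agar with 0.5% glycerol, using ATCC strains or clinical isolates. Drug stocks were 800 μg/mL in 50% ethanol, tested as 2-fold dilutions from 80 to 0.03 μg/mL. Inocula were 10⁵ cfu/mL. […] Geometric means took >80 as 160 and ≤0.03 as 0.03.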

[2] = system: Mus musculus; test: In vivo antifungal activity against murine candidosis model after peroral administration with 0.25 mg/kg at various time intervals. (percent protection for 100% mortality with untreated group); type: functional; conditions: route oral
Procedure, shortened: (§2)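 Groups of 10 male mice were infected iv with 0.2 mL of C. albicans at 2 to 8×10^7 cfu/mL. Drug was given orally as a suspension in 1% Tween + 0.2% carboxymethylcellulose at 1, 4 and 24 h post-infection; controls got vehicle only. Survival was scored on days 3, 5, 7 and 9. Read-out was % survival on the day all untreated controls died, or on the day all mice given fluconazole at the same dose died.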

[3] = In vitro for antifungal activity against 10 yeasts; type: functional; procedure, shortened: as §1
[4] = system: Mus musculus; test: In vivo antifungal activity against murine candidosis model after peroral administration with 0.25 mg/kg at various time intervals. (percent protection for 100% mortality with fluconazole-treated group.); type: functional; conditions: route oral; procedure, shortened: as §2
[5] = system: Mus musculus; test: (§3) In vivo antifungal activity against murine candidosis model after peroral administration with 2.5 mg/kg at various time intervals. (percent protection for 100% mortality with fluconazole-treated group.); type: functional; conditions: route oral; procedure, shortened: as §2
[6] = system: Mus musculus; test: In vivo antifungal activity against murine candidosis model after peroral administration with 2.5 mg/kg at various time intervals. (percent protection for 100% mortality with untreated group); type: functional; conditions: route oral; procedure, shortened: as §2
[7] = system: Candida albicans; test: as §3; type: functional; conditions: route oral; procedure, shortened: as §2
[8] = Half-life in rats after iv administration; type: ADME, organism-based; conditions: rat, in vivo
[9] = system: Candida albicans; test: The compound was tested in vitro for antifungal activity against Candida albicans.; type: functional; procedure, shortened: as §1
[10] = system: Candida albicans; test: In vivo antifungal activity against murine candidosis model after peroral administration with 0.5 mg/kg at various time intervals. (percent protection for 100% mortality with fluconazole-treated group.); type: functional; conditions: route oral; procedure, shortened: as §2
[11] = system: Candida albicans; test: In vivo antifungal activity against murine candidosis model after peroral administration with 0.5 mg/kg at various time intervals. (percent protection for 100% mortality with untreated group); type: functional; conditions: route oral; procedure, shortened: as §2
[12] = system: Candida albicans; test: In vivo antifungal activity against murine candidosis model after peroral administration with 1 mg/kg at various time intervals. (percent protection for 100% mortality with fluconazole-treated group.); type: functional; conditions: route oral; procedure, shortened: as §2
[13] = system: Candida albicans; test: In vivo antifungal activity against murine candidosis model after peroral administration with 1 mg/kg at various time intervals. (percent protection for 100% mortality with untreated group); type: functional; conditions: route oral; procedure, shortened: as §2
[14] = system: Mus musculus; test: The compound was tested in vivo for anti-candida activity in mice model 1 (dose :0.5 mg/kg,fluconazole-treated group); type: functional
[15] = system: Mus musculus; test: The compound was tested in vivo for anti-candida activity in mice model 1(dose: 0.5 mg/kg, untreated group).; type: functional
[16] = system: Mus musculus; test: The compound was tested in vivo for anti-candida activity in mice model 2(dose: 5 mg/kg, untreated group).; type: functional
[17] = system: Mus musculus; test: The compound was tested in vivo for anti-candida activity in mice model 2(dose :5 mg/kg,fluconazole-treated group); type: functional
[18] = system: Oryctolagus cuniculus; test: In vivo antifungal activity against systemic candidosis in rabbit lung at a dose of 12.5 mg/kg, qd, po.; type: functional
Procedure, shortened: (§4)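 Groups of 10 male New Zealand rabbits were infected iv with C. albicans (1.2×10^7 cfu/kg). Drug was given orally as a suspension in 1% Tween 80 + 0.2% carboxymethylcellulose 4 h post-infection, then qd for 6 more days; controls got vehicle. On day 7, kidney or lung was homogenized in saline and plated on Sabouraud agar (37 °C, 7 days). Read-out was log cfu/g wet tissue.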

[19] = system: Oryctolagus cuniculus; test: In vivo antifungal activity against systemic candidosis in rabbit lung at a dose of 2.5 mg/kg, qd, po.; type: functional
Procedure, shortened: (§5)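 Male New Zealand rabbits, 10 per group, were infected iv with C. albicans at 1.2×10^7 cfu/kg. Oral dosing in 1% Tween 80 + 0.2% CMC began 4 h post-infection and continued qd for 6 more days; controls received vehicle. On day 7, kidney and lung homogenates in saline (1 mL/g) were plated on Sabouraud agar (37 °C, 7 days); read-out was log cfu/g wet tissue.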

[20] = system: Oryctolagus cuniculus; test: In vivo antifungal activity against systemic candidosis in rabbit lung at a dose of 0.5 mg/kg, qd, po.; type: functional; procedure, shortened: as §5
[21] = system: Oryctolagus cuniculus; test: In vivo antifungal activity against systemic candidosis in rabbit kidney at a dose of 0.5 mg/kg, qd, po.; type: functional; procedure, shortened: as §5
[22] = system: Oryctolagus cuniculus; test: In vivo antifungal activity against systemic candidosis in rabbit kidney at a dose of 12.5 mg/kg, qd, po.; type: functional; procedure, shortened: as §4
[23] = system: Oryctolagus cuniculus; test: In vivo antifungal activity against systemic candidosis in rabbit kidney at a dose of 2.5 mg/kg, qd, po.; type: functional; procedure, shortened: as §5
[24] = system: Rattus norvegicus; test: In vivo activity against disseminated aspergillosis (liver) in immunocompromized rat model at a dose of 1 mg/kg, bid, po; type: functional
Procedure, shortened: (§6)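 Male Sprague–Dawley rats, 10 per group, were immunosuppressed with dexamethasone 21-acetate 1 mg/kg/day po from 4 days before iv infection. Oral dosing in 1% Tween 80 + 0.2% CMC was given 1 and 8 h post-infection, then bid for 6 more days. Vehicle controls were dosed po bid. On day 7, liver homogenate was plated on Sabouraud agar (37 °C, 7 days) and log cfu/g recorded.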

[25] = system: Rattus norvegicus; test: In vivo activity against disseminated aspergillosis (liver) in immunocompromized rat model at a dose of 25 mg/kg, bid, po; type: functional; procedure, shortened: as §6
[26] = system: Rattus norvegicus; test: In vivo activity against disseminated aspergillosis (liver) in immunocompromized rat model at a dose of 5 mg/kg, bid, po; type: functional; procedure, shortened: as §6
[27] = system: Rattus norvegicus; test: In vivo activity against disseminated aspergillosis (liver) in immunocompromized rat model at a dose of 50 mg/kg, bid, po; type: functional; procedure, shortened: as §6
[28] = system: Rattus norvegicus; test: In vivo activity against disseminated aspergillosis (liver) in immunocompromized rat model at a dose of 2 mg/kg, bid, po; type: functional
[29] = system: Candida albicans; test: Tested in vivo for anti-candida activity in mice model 1 (dose: 0.5 mg/kg, untreated group).; type: functional
[30] = system: Mus musculus; test: The compound was tested in vivo for anti-candida activity in mice model 2(dose: 1 mg/kg, untreated group).; type: functional
[31] = system: Mus musculus; test: The compound was tested in vivo for anti-candida activity in mice model 2(dose :1 mg/kg,fluconazole-treated group); type: functional
[32] = system: Candida albicans; test: Tested in vivo for anti-candida activity in mice model 1 (dose:0.5 mg/kg, fluconazole-treated group); type: functional
[33] = system: Mus musculus; test: The compound was tested in vivo for anti-candida activity in mice model 1(dose: 1 mg/kg,fluconazole-treated group); type: functional
[34] = system: Mus musculus; test: The compound was tested in vivo for anti-candida activity in mice model 1(dose: 1 mg/kg, untreated group).; type: functional

For C[C@@H](n1cnc2cc(Cl)ccc2c1=O)[C@@](O)(Cn1cncn1)c1ccc(F)cc1F, the MIC ([1]; read-out: MIC) was greater than 80 µg/mL, the Protection [2] was 0% and the MIC ([3]; read-out: MIC) was greater than 80 µg/mL. It also gave a Protection [4] of 0%.
C[C@@H](n1cnc2ncccc2c1=O)[C@](O)(Cn1cncn1)c1ccc(F)cc1F showed an MIC ([1]; read-out: MIC) greater than 80 µg/mL, a Protection [5] of 0% and a Protection [6] of 0%. For the same compound, the MIC ([3]; read-out: MIC) was 43 µg/mL (≈ 108 µM).
With C[C@@H](n1cnc2cc(Cl)ccc2c1=O)[C@](O)(Cn1cncn1)c1ccc(Cl)cc1Cl the MIC ([1]; read-out: MIC) was 1.6 µg/mL (≈ 3.44 µM), the Protection [7] was 0% and the Protection [6] was 80%. It also gave an MIC ([3]; read-out: MIC) of 0.2 µg/mL (≈ 0.43 µM).
Work on C[C@@H](n1cnc2cc(I)ccc2c1=O)[C@](O)(Cn1cncn1)c1ccc(F)cc1F yielded a half-life [8] greater than 2880 min, an MIC [9] of less than 0.03 µg/mL and an MIC ([1]; read-out: MIC) of 0.9 µg/mL (≈ 1.72 µM). It also gave a Protection [10] of 0%, a Protection [11] of 100% and an MIC ([3]; read-out: MIC) of 0.3 µg/mL (≈ 0.573 µM).
With C[C@H](n1cnc2cc(Cl)ccc2c1=O)[C@](O)(Cn1cncn1)c1ccc(F)cc1F the MIC ([1]; read-out: MIC) was 65 µg/mL (≈ 151 µM), the Protection [2] was 0% and the MIC ([3]; read-out: MIC) was 7.4 µg/mL (≈ 17.1 µM). The Protection [4] was 0%.
For C[C@@H](n1cnc2cc(Cl)ccc2c1=O)[C@](O)(Cn1cncn1)c1ccc(F)cc1F (stereo in doubt; 20) [ALBACONAZOLE], the half-life [8] was 174 min, the MIC [9] was less than 0.03 µg/mL and the MIC [1] was 0.7 µg/mL (≈ 1.62 µM). For the same compound, the Protection [12] was 0%, the Protection [13] was 0% and the Protection [11] was 0%. It also gave a Protection [14] of 0%, a Protection [15] of 0% and a Protection [16] of 90%. The Protection [17] was 0%, the Log cfu/g [18] was 0 and the Log cfu/g [19] was 0.12. The Log cfu/g [20] was 0.39, the Log cfu/g [21] was 0.68 and the Log cfu/g [22] was 0.35. The Log cfu/g [23] was 0.3, the Log cfu/g [24] was 1.59 and the Log cfu/g [25] was 0.48. For the same compound, the Log cfu/g [26] was 1.22, the Log cfu/g [27] was 0 and the MIC [3] was 0.3 µg/mL (≈ 0.695 µM).
C[C@@H]1[C@H](O)[C@@H](C)/C=C/C=C/C=C/C=C/C=C/C=C/C=C/[C@H](O[C@@H]2O[C@H](C)[C@@H](O)[C@H](N)[C@@H]2O)C[C@@H]2O[C@](O)(C[C@@H](O)C[C@@H](O)[C@H](O)CC[C@@H](O)C[C@@H](O)CC(=O)O[C@H]1C)C[C@H](O)[C@H]2C(=O)O [AMPHOTERICIN B] showed a Log cfu/g [28] of 0.1.
In the case of OC(Cn1cncn1)(Cn1cncn1)c1ccc(F)cc1F [FLUCONAZOLE], the MIC ([1]; read-out: MIC) is reported as greater than 80 µg/mL, the Protection [29] is reported as 100% and the Log cfu/g [18] is reported as 1.44. For the same compound, the Log cfu/g [22] was 1.29 and the MIC ([3]; read-out: MIC) was 30 µg/mL (≈ 98 µM).
C[C@H]([C@](O)(Cn1cncn1)c1ccc(F)cc1F)S(C)(=O)=O [GENACONAZOLE] gave an MIC ([1]; read-out: MIC) of 25 µg/mL (≈ 75.5 µM), a Protection [30] of 100% and a Protection [31] of 20%. For the same compound, the Protection [32] was 100%, the Protection [29] was 100% and the MIC ([3]; read-out: MIC) was 8.7 µg/mL (≈ 26.3 µM).
CCC(C)n1ncn(-c2ccc(N3CCN(c4ccc(OC[C@@H]5CO[C@@](Cn6cncn6)(c6ccc(Cl)cc6Cl)O5)cc4)CC3)cc2)c1=O (stereo partly specified) [ITRACONAZOLE] gave an MIC ([1]; read-out: MIC) of 63 µg/mL (≈ 89.3 µM), a Protection [32] of 0% and a Protection [29] of 0%. It also gave an MIC ([3]; read-out: MIC) of 5.2 µg/mL (≈ 7.37 µM).
C[C@@H](c1nc(-c2ccc(C#N)cc2)cs1)[C@](O)(Cn1cncn1)c1ccc(F)cc1F [RAVUCONAZOLE] showed an MIC ([1]; read-out: MIC) of 0.8 µg/mL (≈ 1.83 µM), a Protection [30] of 20% and a Protection [31] of 0%. The Protection [32] was 0%, the Protection [29] was 50% and the MIC ([3]; read-out: MIC) was 0.3 µg/mL (≈ 0.686 µM).
For C[C@@H](c1ncncc1F)[C@](O)(Cn1cncn1)c1ccc(F)cc1F [VORICONAZOLE], the MIC ([1]; read-out: MIC) was 0.5 µg/mL (≈ 1.43 µM), the Protection [32] was 0% and the Protection [33] was 0%. For the same compound, the Protection [34] was 20%, the Protection [29] was 0% and the MIC ([3]; read-out: MIC) was 0.6 µg/mL (≈ 1.72 µM).
